Rows were chosen to be rich in hits. Some 2.5% of all compounds tested hit in one or more screens of this group.
SENP8 block-1: blocks human SENP8 cleavage of Nedd8 substrate; inhibition, % at 20 µM; recombinant SENP8, Nedd8 substrate fluorescence; AID 602440; Q96LD8; 360,000 tested, 0.64% active; in the data active means inhibition mostly above about 40%, no sharp cut-off; inactive means mostly below about 27%
SENP6 block: blocks the human protease SENP6; Q9GZR1; Recombinant SENP6 catalytic domain, aminoluciferin luminescence; inhibition, % at 10 µM; 330,000 tested, 1.8% active;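 active means inhibition above about 50% at the single tested dose, limit read from the data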;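 further: plate controls were DMSO wells with enzyme for no effect and DMSO wells lacking enzyme for full effect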
SENP1 FRET inh: SENP1 (human) catalytic domain inhibition. recombinant SENP1 catalytic domain, CyPet-SUMO1-YPet FRET cleavage. inhibition, % at 10 µM. 360,000 tested, 0.21% active. AID 624204;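 active means inhibition at least 30% at 10 µM, raw YFP signal under a set limit, fluorescence ratio 0.5 to 1.5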;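 further: 0% = enzyme with DMSO and 100% = no enzyme wells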
Target sequence (Q9P0U3 419-644 limits assumed): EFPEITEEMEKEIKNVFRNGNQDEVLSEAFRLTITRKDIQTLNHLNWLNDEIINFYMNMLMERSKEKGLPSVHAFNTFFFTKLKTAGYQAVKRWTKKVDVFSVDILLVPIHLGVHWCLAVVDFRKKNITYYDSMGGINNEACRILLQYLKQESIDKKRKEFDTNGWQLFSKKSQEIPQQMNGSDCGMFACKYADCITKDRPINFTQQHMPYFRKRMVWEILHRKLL
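Assay system: hSENP1 catalytic domain, recombinant. Amount: SENP1 enzyme, 20 pM final. Schedule: 50 min reaction, RT, dark. Technique: FRET, CFP and YFP emission. Control set: no-enzyme wells low, DMSO-plus-enzyme wells high control.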
SENP8 block-2: blocks the human protease SENP8; Q96LD8; purified SENP8, Z-RLRGG-aminoluciferin cleavage, luminescence; inhibition, % at 10 µM; 330,000 tested, 1.2% active; AID 2540; in the data active means inhibition above about 50%
SENP7 inh: blocks the human protease SENP7; recombinant SENP7, Z-RLRGG-aminoluciferin luminescence, 40 min; inhibition, % at 5 µM; 330,000 tested, 1.5% active;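 active means inhibition above about 50% at the single test dose, limit read from the data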;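 further: plate controls were DMSO with enzyme for no effect and no enzyme buffer wells for full effect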
Target sequence (Q9BQF6 706-1050 limits assumed): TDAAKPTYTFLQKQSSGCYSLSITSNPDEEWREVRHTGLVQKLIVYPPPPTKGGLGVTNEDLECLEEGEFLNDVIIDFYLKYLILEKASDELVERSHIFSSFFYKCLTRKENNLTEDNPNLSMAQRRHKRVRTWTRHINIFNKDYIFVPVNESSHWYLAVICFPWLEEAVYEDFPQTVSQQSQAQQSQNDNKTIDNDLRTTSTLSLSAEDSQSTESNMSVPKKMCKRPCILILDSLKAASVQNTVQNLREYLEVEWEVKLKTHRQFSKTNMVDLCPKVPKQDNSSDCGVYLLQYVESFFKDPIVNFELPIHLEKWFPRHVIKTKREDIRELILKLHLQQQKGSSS
SENP8 conf: SENP8 (human) inhibition, single concentration confirmation; shares compounds with SENP8 block-1; purified SENP8, Nedd8-AMC/pro-Nedd8 cleavage fluorescence, 30 min; inhibition, % at 25 µM; 1,400 tested, 15% active; in the data active means inhibition mostly above about 39%, no sharp cut-off; inactive means mostly below about 34%
Starred values were filed as active, the others as inactive.

How did CC(C)C[C@H](NC(=O)c1cc2cc(Cl)ccc2n1C)C(=O)N1CCC[C@H]1C(=O)O do in these assays?
SENP8 block-1: 47*; SENP6 block: -17; SENP1 FRET inh: 2; SENP8 block-2: -3; SENP7 inh: 11; SENP8 conf: 8

What do the screens show for `O=C1C(=C(I)I)c2ccccc2-c2ccccc21`?
SENP8 block-1: 40*; SENP1 FRET inh: -3; SENP8 conf: -1

How did O=[N+]([O-])c1cc(-n2cccc2)ccc1N1CCOCC1 do in these assays?
SENP8 block-1: 42*; SENP6 block: 11; SENP1 FRET inh: 13; SENP8 block-2: 6; SENP7 inh: 9; SENP8 conf: 8

How did C#Cc1cccc(C(=O)N2CCCC(C(=O)c3ccc(OC)cc3C)C2)c1 (centres undefined) do in these assays?
SENP8 block-1: 2; SENP6 block: 0; SENP1 FRET inh: 2; SENP8 block-2: 8; SENP7 inh: -5

How did CCN1CCc2nc3sc(C(=O)N4CCc5ccccc5C4)c(N)c3cc2C1 do in these assays?
SENP8 block-1: -193; SENP6 block: 6; SENP1 FRET inh: -23; SENP8 block-2: 2; SENP7 inh: 3

How did CC(=O)Nc1ccccc1NC(=O)C/C(C)=N/NC(=O)c1ccc([N+](=O)[O-])c(Cl)c1 do in these assays?
SENP8 block-1: 40*; SENP6 block: -4; SENP1 FRET inh: 0; SENP8 block-2: -9; SENP7 inh: -4; SENP8 conf: 8

How did CCN1C(=O)[C@H]2[C@H]3CN=C(SCc4ccc(C)cc4)N3[C@@](Cc3ccccc3)(C(=O)OC)[C@H]2C1=O do in these assays?
SENP8 block-1: 8; SENP1 FRET inh: 2; SENP7 inh: 1

What do the screens show for `Cn1c(CNC(=O)C(Cc2ccccc2)NC(=O)c2ccccc2F)cc(=O)n(C)c1=O` (centres undefined)?
SENP8 block-1: -2; SENP6 block: 16; SENP1 FRET inh: 1; SENP8 block-2: 6; SENP7 inh: 0

What do the screens show for `CCNC(=S)NNc1ccccc1`?
SENP8 block-1: 43*; SENP6 block: 0; SENP1 FRET inh: 0; SENP8 block-2: 3; SENP7 inh: -1; SENP8 conf: 2

What do the screens show for `COCOc1cc(O)c(C(=O)/C=C/c2ccccc2)c(OCOC)c1`?
SENP8 block-1: 51*; SENP6 block: 7; SENP1 FRET inh: 3; SENP8 block-2: 12; SENP7 inh: -9; SENP8 conf: 6

What do the screens show for `O=C(COC(=O)CNC(=O)c1ccc(Br)o1)Nc1ccc2c(c1)OCCO2`?
SENP8 block-1: 13; SENP6 block: -7; SENP1 FRET inh: 1; SENP8 block-2: -3; SENP7 inh: -2

What do the screens show for `CCOc1ccc(S(=O)(=O)N2CCCC(C(=O)N3CCOCC3)C2)cc1C` (centres undefined)?
SENP8 block-1: -12; SENP6 block: -11; SENP1 FRET inh: 2; SENP8 block-2: -6; SENP7 inh: -4

How did Cc1ccc2c(c1)c(/C=C/c1cc[n+](C)cc1)c(C)n2C do in these assays?
SENP8 block-1: 44*; SENP6 block: 2; SENP1 FRET inh: -19; SENP8 block-2: 4; SENP7 inh: 3; SENP8 conf: 20

Results for CC1(C(=O)Nc2ccc3c(c2)OCCO3)CCN1Cc1ccc2ccccc2c1 (centres undefined) ?
SENP8 block-1: 40*; SENP1 FRET inh: -1; SENP8 conf: -12

How did CCc1cc(C(=O)N2CCCC(Nc3ccc(F)c(F)c3)C2)n(C)n1 (centres undefined) do in these assays?
SENP8 block-1: 12; SENP6 block: -4; SENP1 FRET inh: 3; SENP8 block-2: 8; SENP7 inh: 2

Results for COc1cccc(C(=O)COC(=O)c2n[nH]c(=O)c3ccccc23)c1 ?
SENP8 block-1: 9; SENP6 block: -18; SENP1 FRET inh: 0; SENP8 block-2: -1; SENP7 inh: 2

Results for CC(C)CNS(=O)(=O)c1ccc(Br)cc1N1CCC[C@@H]1CO ?
SENP8 block-1: 6; SENP1 FRET inh: 2; SENP7 inh: -4

What do the screens show for `Cc1ccc(C(=O)NCCN2CCC(n3c(=O)[nH]c4ccccc43)CC2)cc1C`?
SENP8 block-1: 12; SENP1 FRET inh: 4

Results for O=C(COC(=O)Cn1cc(C(F)(F)F)ccc1=O)NCc1ccccc1 ?
SENP8 block-1: 5; SENP6 block: -1; SENP1 FRET inh: 2; SENP8 block-2: 1; SENP7 inh: -2

How did O=C(CCCCn1c(=O)c2ccccc2n(Cc2ccccc2F)c1=O)NC1CCN(Cc2ccccc2)CC1 do in these assays?
SENP8 block-1: 40*; SENP6 block: 8; SENP1 FRET inh: 0; SENP8 block-2: -7; SENP7 inh: 0; SENP8 conf: 10

What do the screens show for `CCOC(=O)C1(CC)Oc2ccccc2C(c2ccc(OC)cc2)=C1C(=O)OC` (centres undefined)?
SENP8 block-1: -14; SENP1 FRET inh: -1; SENP7 inh: -4

What do the screens show for `O=C(CCN1C(=O)/C(=C/c2ccccc2Cl)SC1=S)Nc1cccnc1`?
SENP8 block-1: 23; SENP6 block: 4; SENP1 FRET inh: 5; SENP8 block-2: 5; SENP7 inh: 1

What do the screens show for `CCCNCc1cc(OC)c(OCCC)cc1Cl`?
SENP8 block-1: 40*; SENP6 block: 2; SENP1 FRET inh: 4; SENP8 block-2: -7; SENP7 inh: 2; SENP8 conf: -3

Results for Nn1c(-c2ccccc2Cl)nnc1-c1ccccc1Cl ?
SENP8 block-1: 40*; SENP6 block: 13; SENP1 FRET inh: 1; SENP8 block-2: -6; SENP7 inh: 9; SENP8 conf: 9

Results for O=C(NC(Cc1ccc(O)cc1)C(=O)N=Nc1c(O)[nH]c2ccccc12)c1ccccc1 (centres undefined) ?
SENP8 block-1: 15; SENP1 FRET inh: 2

What do the screens show for `Cc1cccc(C)c1NC(=O)Cn1c(=O)n(CCCC(=O)NC2CCN(Cc3ccccc3)CC2)c(=O)c2ccccc21`?
SENP8 block-1: 15; SENP6 block: -14; SENP1 FRET inh: -1; SENP8 block-2: -1; SENP7 inh: 1

What do the screens show for `NC(=NC1CCCCC1)c1ccc([N+](=O)[O-])cc1`?
SENP8 block-1: 42*; SENP6 block: -7; SENP1 FRET inh: 1; SENP8 block-2: 8; SENP7 inh: 3; SENP8 conf: 5

How did O=C1SCCN1N=Cc1ccc([N+](=O)[O-])o1 do in these assays?
SENP8 block-1: 55*; SENP1 FRET inh: 1; SENP8 conf: 18

Results for O=[N+]([O-])c1cc([N+](=O)[O-])c2nonc2c1Nc1ccccc1O ?
SENP8 block-1: 22; SENP6 block: 26; SENP1 FRET inh: -14; SENP8 block-2: 8; SENP7 inh: 20

What do the screens show for `Cc1nnc(SCC(=O)N2c3ccccc3CC2C)[nH]c1=O` (centres undefined)?
SENP8 block-1: 13; SENP6 block: -6; SENP1 FRET inh: 3; SENP8 block-2: -6; SENP7 inh: -3

How did Cc1ccc(NC(=O)c2cc(F)c(F)cc2Cl)nc1 do in these assays?
SENP8 block-1: 4; SENP6 block: -14; SENP1 FRET inh: 3; SENP8 block-2: -8; SENP7 inh: 4

What do the screens show for `CC(=O)n1cc(CO)c2ccccc21`?
SENP8 block-1: 45*; SENP6 block: -9; SENP1 FRET inh: 0; SENP8 block-2: 0; SENP7 inh: -3; SENP8 conf: 8
